According to ChEMBL document CHEMBL3407350, “Synthesis and anti-hepatitis B virus activity of C4 amide-substituted isosteviol derivatives” (Bioorg Med Chem, 2015):
In brackets after ≈: the same amount, converted by molar mass.

Experiments:
[1] = tested on: Hepatitis B virus; experiment: Antiviral activity against HBV infected in human HepG2(2.2.15) cells assessed as inhibition of surface antigen secretion by EIA; assay type: functional, organism-based
In short: (§1)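 HepG2 2.2.15 cells (HepG2 stably carrying a head-to-tail HBV DNA dimer; MEM, 10% FBS, 37 °C, 5% CO2) treated with compound for 3 days; conditioned medium assayed for secreted HBsAg and HBeAg by enzyme immunoassay; mean and SD, n = 3; IC50 taken as 50% inhibitory concentration.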

[2] = Selectivity index, ratio of TC50 for human HepG2(2.2.15) cells to IC50 for HBV infected in human HepG2(2.2.15) cells assessed as inhibition of surface antigen secretion
In short: (§2)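 Selectivity index computed as TC50 (MTS, HepG2 2.2.15, 3 days) divided by IC50 for HBsAg, HBeAg or virion DNA inhibition in the same cell line.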

[3] = Cytotoxicity against human HepG2(2.2.15) cells; assay type: cell-based; details: read-out: TC50 (the source's name)
In short: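 Cytotoxicity by MTS: HepG2 2.2.15 cells seeded at 4×10^4 cells/ml for 24 h, exposed to serial dilutions 2.5–160 µg/ml for 3 days; four replicates, viability expressed relative to untreated control; TC50 as 50% cytotoxic concentration.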

[4] = tested on: Hepatitis B virus; experiment: Antiviral activity against HBV infected in human HepG2(2.2.15) cells assessed as inhibition of e antigen secretion by EIA; assay type: functional, organism-based; in short: as §1
[5] = Selectivity index, ratio of TC50 for human HepG2(2.2.15) cells to IC50 for HBV infected in human HepG2(2.2.15) cells assessed as inhibition of e antigen secretion; in short: as §2
[6] = Selectivity index, ratio of TC50 for human HepG2(2.2.15) cells to IC50 for HBV infected in human HepG2(2.2.15) cells assessed as inhibition of viral DNA replication; in short: as §2
[7] = tested on: Hepatitis B virus; experiment: Antiviral activity against HBV infected in human HepG2(2.2.15) cells assessed as inhibition of viral DNA replication; assay type: functional, organism-based
In short: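 Secreted virion DNA from HepG2 2.2.15 cells after 3 days of compound treatment; HBV DNA isolated from conditioned medium and quantified by SYBR Green real-time PCR (45 cycles, 95 °C 15 s / 58 °C 1 min); mean and SD, n = 3; IC50 as 50% inhibitory concentration.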

| SMILES | IC50 [1] | Selectivity Index [2] | CC50 [3] | IC50 [4] | Selectivity Index [5] | Selectivity Index [6] | IC50 [7] |
| --- | --- | --- | --- | --- | --- | --- | --- |
| COc1ccc(C(=O)N[C@]2(C)CCC[C@@]3(C)[C@@H]4CC[C@@]5(C)C[C@]4(CC[C@@H]32)CC5=O)cc1 | 18.8 µg/mL (≈ 44.3 µM) | 1.2 | 22.4 µg/mL (≈ 53 µM) | – | – | – | – |
| CCC(=O)N[C@]1(C)CCC[C@@]2(C)[C@@H]3CC[C@@]4(C)C[C@]3(CC[C@@H]21)CC4=O | 32.5 µg/mL (≈ 93.9 µM) | 2.7 | 87.5 µg/mL (≈ 253 µM) | – | – | – | – |
| C[C@@]12CC[C@@H]3[C@@](CC[C@H]4[C@@]3(C)CCC[C@@]4(C)NC(=O)c3ccc(Cl)cc3)(CC1=O)C2 | 20.8 µg/mL (≈ 48.7 µM) | 1.04 | 21.6 µg/mL (≈ 50.6 µM) | – | – | – | – |
| C[C@@]12CC[C@@H]3[C@@](CC[C@H]4[C@@]3(C)CCC[C@@]4(C)NC(=O)c3ccc(I)cc3)(CC1=O)C2 | – | – | 10.5 µg/mL (≈ 20.3 µM) | – | – | – | – |
| C[C@@]12CC[C@@H]3[C@@](CC[C@H]4[C@@]3(C)CCC[C@@]4(C)NC(=O)c3ccc(Br)cc3)(CC1=O)C2 | 10.5 µg/mL (≈ 22.3 µM) | 1.41 | 14.9 µg/mL (≈ 31.5 µM) | – | – | – | – |
| C[C@@]12CC[C@@H]3[C@@](CC[C@H]4[C@@]3(C)CCC[C@@]4(C)NC(=O)c3ccc(F)cc3)(CC1=O)C2 | 4.17 µg/mL (≈ 10.1 µM) | 4.73 | 19.7 µg/mL (≈ 48 µM) | 12.8 µg/mL (≈ 31.1 µM) | 1.54 | 2.65 | 7.44 µg/mL (≈ 18.1 µM) |
| C[C@@]12CC[C@@H]3[C@@](CC[C@H]4[C@@]3(C)CCC[C@@]4(C)NC(=O)c3ccccc3)(CC1=O)C2 | 35.6 µg/mL (≈ 90.6 µM) | 1.36 | 48.5 µg/mL (≈ 123 µM) | – | – | – | – |
